This is an account of results in ChEMBL document CHEMBL3352778, “HDX reveals unique fragment ligands for the vitamin D receptor” (Bioorg Med Chem Lett, 2014).

The structures appear in SMILES notation. Calls of active or inactive are those of the source. The rule behind the calls is not given here.

Broadly, the IC50 is the concentration that gives 50% inhibition.

The species named for test [1] is Homo sapiens. The test can be described thus: Agonist activity at human full length Flag-tagged RXR/His-tagged VDR assessed as ability to recruit coactivator DRIP205 up to 500 uM by Alphascreen assay. Summed up:
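AlphaScreen proximity assay of the RXR–VDR complex run in agonist mode, i.e. without any added VDR agonist. Read-out is the proximity signal produced when coactivator peptide DRIP205 is recruited to the VDR–RXR complex. Fragments were tested at concentrations up to 500 µM.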
For orientation: Alpha assays give light when donor and acceptor beads are brought close together.

Test [2] in a line: Antagonist activity at human full length Flag-tagged RXR/His-tagged VDR by Alphascreen assay. Summed up: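 Antagonist-mode AlphaScreen assay: a non-secosteroidal VDR agonist was added to form the VDR/RXR/DRIP205 complex. Fragments were then added at 10 doses spanning 0.025–500 µM. Dissociation of the complex was quantified as loss of proximity signal on a multilabel reader, and dose–response curves were fitted.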

For `O=C1CC=C(c2ccccc2)O1`, the outcome in test [1] was inactive. This molecule showed an IC50 in test [2] of 440 µM.

Regarding `O=C(O)/C=C(/c1ccccc1)c1cccs1`, the result in test [1] was inactive. The molecule also came in with an IC50 in test [2] of 16.7 µM.

In the case of `Oc1cc(-c2ccc(Cl)cc2)no1`, in test [1], the outcome was inactive. The midpoint of inhibition in test [2], the IC50, lay at 67.1 µM.

As for `OC(c1ccc(-c2cccs2)cc1)(C(F)(F)F)C(F)(F)F`, the result in test [1] was inactive. Also, in test [2], the IC50 came out at 1.3 µM.

`CCC1CCCCN1CC(=O)c1cccs1` (stereo unspecified): the outcome in test [1] was inactive. This molecule yielded an IC50 in test [2] of 20 µM.

Take `Oc1coc(-c2ccccc2)c1`: the outcome in test [1] was inactive. In test [2], this molecule registered an IC50 of 14.2 µM.

As to `O=C(O)C1CSC=C(c2ccccc2)N1` (stereo unspecified), in test [1], the result was inactive. This molecule also yielded an IC50 in test [2] of 2.77 µM.

Regarding `CCn1c(O)cc(C)cc1=O`, in test [1], the result was inactive. Also, half-maximal inhibition in test [2] (IC50) was put at 1.01 µM.

`Oc1cnn(-c2ccccc2)c1Cl`: the result in test [1] was inactive. The same molecule had an IC50 in test [2] of 43.2 µM.

Take `O=C1CCCC=C(Cl)N1c1ccccc1`: the outcome in test [1] was inactive. The molecule also returned a concentration for half-maximal inhibition (IC50) in test [2] of 6.98 µM.

Regarding `Nc1ccc2c(c1)N=C(O)CN2`, in test [1], the result was inactive. In test [2], this molecule had an IC50 of 5.37 µM.

For the molecule `Oc1csc2ccccc12`, the result in test [1] was inactive. This molecule displayed an IC50 in test [2] of 6.83 µM.

Turning to `Cn1c(=O)c2nc(-c3cccc(O)c3O)nnc2n(C)c1=O`, the outcome in test [1] was inactive. Besides, in test [2], the IC50 was determined as 0.194 µM.
